Screening data as filed in PubChem.
Compounds with a hit are over-represented: about 1.4% of the library has one in this group of screens.
APJ antagonist: antagonists of human apelin receptor APJ, primary screen, CHO-K1 cells, beta-arrestin complementation, luminescence; 330,000 tested, 0.32% active; AID 2521, 2010; inhibition, % at 20 µM;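 active = inhibition above about 40% at 20 µM, limit read from the data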;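 note: cells challenged with 10 nM apelin-13 agonist together with compound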
APOBEC3A inh: APOBEC3A ssDNA deaminase inhibitors, primary screen, selectivity assay for APOBEC3G inhibitor project, biochemical, FAM/TAMRA oligo cleavage fluorescence; DNA dC->dU-editing enzyme APOBEC-3A (Homo sapiens), P31941; recombinant A3A, FAM/TAMRA ssDNA deamination fluorescence; inhibition, % at 20 µM; 330,000 tested, 0.41% active;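 active = at least 40% inhibition at 20 µM here, with at most 30% in a related deaminase screen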
Target sequence (P31941 whole entry, looked up): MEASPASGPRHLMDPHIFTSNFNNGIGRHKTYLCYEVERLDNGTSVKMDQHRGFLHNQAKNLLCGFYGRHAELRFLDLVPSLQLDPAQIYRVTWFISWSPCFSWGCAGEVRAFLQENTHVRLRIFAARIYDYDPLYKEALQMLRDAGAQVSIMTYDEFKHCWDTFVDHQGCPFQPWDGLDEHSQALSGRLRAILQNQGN
CCR6 antagonist: CCR6 receptor antagonists, primary screen, cell-based, CHO-K1, luminescence, beta-arrestin, uHTS | C-C chemokine receptor type 6 (Homo sapiens), P51684 | CHO-K1 CCR6 PathHunter beta-arrestin, CCL20-stimulated | inhibition, % at 20 µM | 340,000 tested, 0.49% active | AID 493098, 2011;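 active = compounds whose inhibition of the agonist-driven luminescence signal at 20 µM reaches about 50%, limit read from the data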;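 note: cells stimulated with CCL20 at 14 nM final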
Target sequence (P51684 whole entry, looked up): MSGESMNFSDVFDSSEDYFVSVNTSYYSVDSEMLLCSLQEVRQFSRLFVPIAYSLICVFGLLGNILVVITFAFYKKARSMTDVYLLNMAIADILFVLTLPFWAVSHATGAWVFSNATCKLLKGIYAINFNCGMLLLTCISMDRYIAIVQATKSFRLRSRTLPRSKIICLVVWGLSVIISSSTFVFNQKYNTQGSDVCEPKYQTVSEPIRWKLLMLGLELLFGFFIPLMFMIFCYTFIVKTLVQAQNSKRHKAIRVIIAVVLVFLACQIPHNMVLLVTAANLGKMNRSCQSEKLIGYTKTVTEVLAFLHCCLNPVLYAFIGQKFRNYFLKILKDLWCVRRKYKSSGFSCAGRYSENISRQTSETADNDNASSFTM
A3G deaminase: APOBEC3G DNA deaminase inhibitors, primary screen, biochemical, fluorescence, single-stranded DNA substrate, uHTS; DNA dC->dU-editing enzyme APOBEC-3G (Homo sapiens), Q9HC16; recombinant A3G, ssDNA deamination FAM/TAMRA fluorescence; inhibition, % at 20 µM; 330,000 tested, 0.28% active;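 active = inhibition of at least 40% at 20 µM, with no more than 30% in the related APOBEC3A deaminase screen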
CXCR6 block: CXCR6 receptor inhibitors, primary screen, cell-based, beta-arrestin, luminescence, CHO-K1 PathHunter, 1536-well; inhibition, % at 20 µM; C-X-C chemokine receptor type 6 (Homo sapiens), O00574; 360,000 tested, 0.36% active; in the data active = inhibition above about 34%, passing the limit was not always enough;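 note: antagonist mode with CXCL16 agonist at 10 nM final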
APJ agonist: agonists of human apelin receptor APJ, primary screen, CHO-K1 cells, PathHunter beta-arrestin, luminescence; 0% DMSO wells, 100% apelin; activation, % at 20 µM; 330,000 tested, 0.11% active; AID 2520, 2010;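 active = activation more than six SD over the plate average, tested at 20 µM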
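Material: engineered CHO-K1 APJ arrestin reporter cells; amount: 1000 CHO-K1 reporter cells seeded per well; incubation: compound stimulation 90 min at 25 °C, detection 60 min; signal: luminescent beta-gal fragment complementation, chemiluminescent substrate; read-out basis: APJ agonist activity; controls: DMSO-only wells as negative, 10 nM Apelin-13 as positive control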
APOBEC3A confirm: APOBEC3A deaminase inhibitors, retest, confirmation, selectivity assay for APOBEC3G inhibitor project, biochemical, single concentration, fluorescence readout. shares compounds with APOBEC3A inh. recombinant A3A, ssDNA deaminase UDG fluorescence assay. inhibition, % at 20 µM. 1,400 tested, 63% active. AID 493151, 2011;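 active = inhibition reaching a set limit, 80% of the first screen's cutoff, at 20 µM in any replicate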
UDG ctr A3A: E. coli UDG inhibitors, confirmation, counter-screen for APOBEC3A inhibitor project, biochemical, single concentration, fluorescence, FAM/TAMRA oligo. shares compounds with APOBEC3A inh. UDG counterscreen, FAM/TAMRA uracil oligo fluorescence. inhibition, % at 20 µM. 1,000 tested, under 10 active. AID 504714, 2011; call rule not given here
Large screens that a line does not name were inactive (follow-up assays come after a bar, where shown).

Cc1cccc(C(=O)Nc2nnc(SCC(=O)Nc3ccc4c(c3)oc3ccccc34)s2)c1	APOBEC3A inh 80.9 | APOBEC3A confirm 83.6 | UDG ctr A3A inactive
Cc1ccc(CNc2ncnc3ccc(-c4ccoc4C)cc23)o1	none (no result: APJ antagonist, APOBEC3A inh, CCR6 antagonist, A3G deaminase, APJ agonist)
CCc1ccc(OCCCC(=O)Nc2ccc(S(=O)(=O)Nc3cc(C)nc(C)n3)cc2)cc1	none
COc1ccc(NC(=O)C(=O)NCC(=O)Nc2cc(OC)ccc2OC)cc1	none
CCn1nnnc1SCC(=O)NC1Cc2ccccc2C1	none
CCOC(=O)c1c(NC(=O)c2ccc(N3C(=O)[C@@H]4[C@H](C3=O)[C@H]3C=C[C@@H]4C3)cc2)sc2c1CC(C)CC2 (stereo partly specified)	APOBEC3A inh 91 | APOBEC3A confirm inactive | UDG ctr A3A inactive
CC(C)c1nnc(NC(=O)CS(=O)(=O)c2ccccc2)s1	none
O=C(O)c1ccccc1C=NN1CCCCCC1	none (no result: APJ antagonist, APOBEC3A inh, A3G deaminase, APJ agonist)
COCCCNC(=O)CSc1ccsc1[N+](=O)[O-]	none
CC[C@@]1(C(=O)OC)N[C@H](CN(C)C(=O)Nc2ccc(OC)cc2)[C@@H]2C(=O)N(C)C(=O)[C@@H]21	none
CCCN(CC(=O)Nc1ccc(F)c(F)c1F)C(=O)C1=COCCO1	APOBEC3A inh 51 | APOBEC3A confirm inactive
C=CCn1c2[n+](c3ccccc3c1=O)CCCCC2	APOBEC3A inh 67 | APOBEC3A confirm 52 | UDG ctr A3A inactive
O=C(OCCOc1ccc(Br)cc1)c1ccc(Cl)c(S(=O)(=O)N2CCOCC2)c1	none
COCc1cc(C)nc(N2CCN(Cc3ccccc3)CC2)c1C#N	APOBEC3A inh 72.3 | APOBEC3A confirm 66.0 | UDG ctr A3A inactive
COc1ccc(N=Nc2[nH]c3ccc(C)cc3c2O)cc1	APOBEC3A inh 75 | APOBEC3A confirm 52 | UDG ctr A3A inactive
CCOC(=O)C1=C(C)N=C2SC(C(=O)OC)=CC(=O)N2C1c1ccc(F)cc1 (stereo unspecified)	APOBEC3A inh 54 | APOBEC3A confirm inactive | UDG ctr A3A inactive
COC(=O)N/N=C(C)\C=C\c1ccco1	APOBEC3A inh 48.8 | APOBEC3A confirm inactive
COC(=O)c1cc(C(=O)OCC(=O)N2c3ccccc3NC(=O)C2(C)C)cc([N+](=O)[O-])c1	APOBEC3A inh 96.9 | APOBEC3A confirm inactive | UDG ctr A3A inactive
COc1ccccc1N1CCN(C(=O)NCc2cccc(C(F)(F)F)c2)CC1	none
CCC(Cc1ccccc1)NS(=O)(=O)c1csc(C(N)=O)c1 (stereo unspecified)	none
CC(C)C(NC(=O)c1ccccc1F)C(=O)NCc1ccc(F)cc1 (stereo unspecified)	APOBEC3A inh 40 | APOBEC3A confirm inactive
CCc1ccc(NS(=O)(=O)c2ccc(C)c(C(=O)N3CCOCC3)c2)cc1	APOBEC3A inh 75 | APOBEC3A confirm 91 | UDG ctr A3A inactive
COc1ccc(NS(=O)(=O)c2ccc3c(c2)[C@H]2C=CC[C@H]2[C@@H](c2ccc(C(=O)O)cc2)N3)cc1	APOBEC3A inh 49 | APOBEC3A confirm 29 | UDG ctr A3A inactive
O=C(CSc1nc2sccc2c(=O)[nH]1)N1CCN(c2ccccc2)CC1	APOBEC3A inh 87 | APOBEC3A confirm 53 | UDG ctr A3A inactive
COC(=O)c1ccc(N=NNc2cccc(Br)c2)cc1	none (no result: APJ antagonist, APOBEC3A inh, A3G deaminase, APJ agonist)
COc1ccc(C(=O)OCC[N+]2(C)CCCCC2)cc1	APOBEC3A inh 64.4 | APOBEC3A confirm 78.5 | UDG ctr A3A inactive
O=C(CCC(=O)Nc1nnc(C2CCCCC2)s1)NCc1ccc(F)cc1	none
O=C(NCCCN1CCOCC1)c1ccc(Br)s1	none
CCC[N+]1(CC#CC2(O)CCCCC2)CCOCC1	APOBEC3A inh 74 | APOBEC3A confirm 82 | UDG ctr A3A inactive
O=[N+]([O-])c1ccccc1N/N=C/c1ccccc1	none
Cc1ccc(S(=O)(=O)N(C)C)cc1NC(=O)CSc1nnc(C2CC2)n1C1CC1	none
Cc1ncc(N=Nc2ccccc2Cl)c(-c2ccccc2)n1	none
O=C(COc1cccc(C(F)(F)F)c1)NCC(c1ccco1)N1CCCC1 (stereo unspecified)	APOBEC3A inh 46 | APOBEC3A confirm inactive
COc1ccc(S(=O)(=O)NC(C)C(=O)Nc2ccc3c(c2)OCO3)cc1OC (stereo unspecified)	none
Cc1ccc(CN2C(=O)N/C(=C\c3cccn3-c3cccc(C(=O)O)c3)C2=O)cc1	APOBEC3A inh 79 | APOBEC3A confirm 80 | UDG ctr A3A inactive
O=C(O)c1cccc(-n2cccc2/C=C2\NC(=O)N(Cc3ccc(F)cc3)C2=O)c1	APOBEC3A inh 87 | APOBEC3A confirm 74 | UDG ctr A3A inactive
Cc1ccc(/C=C/S(=O)(=O)NCC(=O)OCC(=O)Nc2c(F)cccc2F)cc1	APOBEC3A inh 55 | APOBEC3A confirm inactive
C[n+]1ccccc1Nc1cc([N+](=O)[O-])ccc1N	APOBEC3A inh 63.4 | APOBEC3A confirm 70.2 | UDG ctr A3A inactive
CCOC(=O)C(Cc1ccccc1)C(=O)NCc1ccccc1 (stereo unspecified)	none
C[n+]1ccccc1/C=C1\Sc2ccccc2N1CCO	APOBEC3A inh 98 | APOBEC3A confirm 92 | UDG ctr A3A inactive
Cc1cc(/C=N/NC(=O)C(O)(c2ccccc2)c2ccccc2)c(C)n1-c1cccc(C(=O)O)c1	APOBEC3A inh 45 | APOBEC3A confirm inactive
Cc1ccc(NC(=O)CSc2nnc(N)s2)cc1S(=O)(=O)N1CCOCC1	none
O=C(C(Cc1ccccc1)N1C(=O)C2C3C=CC(C3)C2C1=O)N1CCCCCC1 (stereo unspecified)	none
O=S(=O)(NC1C2CC3CC(C2)CC1C3)c1ccccc1 (stereo unspecified)	none
